The record followed here is ChEMBL document CHEMBL4513216, “Probing the Open Global Health Chemical Diversity Library for Multistage-Active Starting Points for Next-Generation Antimalarials” (ACS Infect Dis, 2020).

A short description of the data set: Toxicity liver stage against HepG2, at 10uM. Also noted: test concentration 10 uM, cell line HepG2-A16-CD81EGFP. Conditions: human, HepG2-A16-CD81EGFP cells; read-out: INHIBITION
In kind it is cell-based. The method, boiled down: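 Uninfected HepG2-A16-CD81EGFP cells, 3 × 10^3 per well, 1536-well, plated on prespotted compound at 10 μM final, parasite-free screening media added to match infected plates; puromycin 10 μM positive, DMSO 0.5% negative; run in parallel with 48 h PbLuc assay at 37 °C, 5% CO2; viability by CellTiter-Glo luminescence, normalized to controls.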
Turning to `COc1c(CNCCNC(=O)c2ccc(C)cc2)c(C(C)C)nn1C`, the cytotoxicity at 10 µM is -0.945%. As to `CC(C)(C)Nc1c(C2CCN(C(=O)C(C)(C)C)CC2)nc2ccccn12`, the cytotoxicity at 10 µM was 6.53%. For `Cc1cc(C)cc(N2CCN(C(=O)C3CN(C)C(=O)N3)CC2=O)c1` (configuration not stated) the value was -5.13%; for `O=C(c1ccccn1)N1CC[C@H]2[C@H]1CCN2S(=O)(=O)C1CC1`, -123%; for `O=C1OCC(CO)N1Cc1cccc(Cl)c1F` (configuration not stated), 0.739%.

Turning to `O=C(NCCNc1ncccn1)Nc1cc(C(F)(F)F)c[nH]c1=O`, the cytotoxicity at 10 µM is -4.69%. In the case of `CN(C)S(=O)(=O)N1CC[C@]2(O)CCN(Cc3cccc(F)c3)C[C@@H]2C1` it was -5.16%.

With `Cc1cc(NC(=O)NCc2ccncc2)ccc1OC(C)C`, the cytotoxicity at 10 µM was -8.36%. In the case of `CCn1c(C)nnc1SCCn1cc(-c2ncc[nH]2)nn1` it was -6.99%; in that of `O=C(NCC1OCCc2cn(CC3CCOCC3)nc21)c1ccsc1` (configuration not stated), 4.84%; in that of `O=C(NC[C@H]1OC[C@@H](NC2CCOCC2)[C@@H]1O)Nc1ccccc1`, -5.75%. In the case of `O=S(=O)(NCCCn1cncn1)c1ccc2c(c1)CCC2` it was 3.03%; in that of `CC(=O)N1CCCC(Cc2cncc(Br)c2)CC1` (configuration not stated), 4.99%. In the case of `CC(=O)N1CC[C@@H]2O[C@@H](COCc3csc(C)n3)CC[C@@H]21` it was -71.7%. As to `CCN1CCN(C(=O)c2cc(F)cc3nc(C)c(C)nc23)CC1`, the cytotoxicity at 10 µM was -2.25%. In the case of `CCCN(CC1COc2ccccc2O1)C(=O)CCn1cncn1` (configuration not stated) it was -0.627%. For `CCN1CCNC(=O)C12CCN(S(=O)(=O)c1ccccc1)CC2` the value was 0.464%; for `CCN(CCNC(=O)c1ccccc1OCCOC)C1CC1`, 11.7%. For `CCn1ccnc1CN1CCCN(C(=O)Cc2ccc(C)s2)CC1` the value was -19%; for `CC(C)(CNC(=O)CSc1nnnn1C1CC1)c1ccccc1F`, 13.4%. Consider `CCCC(=O)N1CC[C@@H]2[C@H](CC1)N(Cc1cccnc1)CCS2(=O)=O`, for which the cytotoxicity at 10 µM is -8.63%.

As for `CCN(CC1CCOC1)C(=O)Nc1ccc(N2CCOCC2)nc1` (configuration not stated), the cytotoxicity at 10 µM was -2.45%. For `CCN(C(=O)COC)C(c1cccnc1)c1ccc2c(c1)CCO2` (configuration not stated) the value was -12.4%; for `Cc1cc(NC(=O)c2ccc(N3CCOCC3)cc2)[nH]n1`, -28.5%; for `Cc1cccc(N2CCC(NC(C)c3cccs3)CC2)n1` (configuration not stated), -17.2%.

As to `Cn1cc(CN2CCC3(CC2)CC(=O)Nc2ccccc23)cn1`, the cytotoxicity at 10 µM came to 8.49%. In the case of `CCc1nnsc1C(=O)NCCn1nc2ccccn2c1=O` it was -2.04%; in that of `CN(c1ncccc1C#N)C1CCN(CCc2ccccn2)CC1`, 0.926%; in that of `CCCn1nc(C)c(-c2cncn2CC2(N(C)C)CCC(C)CC2)c1C` (configuration not stated), 9.35%. Regarding `CC(C)N1CCC(C(=O)N2CCC(c3ccc(F)cc3)C2)CC1` (configuration not stated), the cytotoxicity at 10 µM was -58.1%. `COc1c(CNC2CCc3cc(Cl)ccc32)c(C)nn1C` (configuration not stated): the cytotoxicity at 10 µM amounted to 5.64%. For `Cc1cnc(N2CCCC3(CCCN(C)C3)C2)nc1` (configuration not stated) the value was -11.8%; for `CN1C[C@H](O)[C@]2(CCN(C(=O)COc3ccccc3)C2)S1(=O)=O`, 1.32%; for `CN(C)CC1(O)CCN(C(=O)c2cnc(-c3cccnc3)nc2)C1` (configuration not stated), 5.75%.

With `O=C([C@H]1CCCO1)N1CC[C@H](O)[C@@H]1Cc1ccncc1`, the cytotoxicity at 10 µM came to 6.38%. In the case of `CC(C)CN1CCC2(CCN(Cc3ccsc3)CC2)C1=O` it was 5.24%; in that of `Cc1cccc(C2(O)CCN(C(=O)c3ccccn3)CC2)c1C`, -0.823%; in that of `CN(C)CCOCC1CN(Cc2ccsc2)Cc2ccnn2C1` (configuration not stated), 3.01%. For `O=C(O)CCn1ccc2c(nnc3c(-c4ccc(F)cc4)cnn32)c1=O` the value was 4.01%; for `O=C(Nc1cn[nH]c1)N(CCCO)C1CCc2ccccc21` (configuration not stated), -1.74%.

Consider `Cc1nc(C)n(CC2CCCCN2CC(=O)NC2CCOCC2)n1` (configuration not stated), for which the cytotoxicity at 10 µM is -9.32%.

In the case of `CCn1c(Cn2cncn2)nnc1C1CCN(CCN)CC1`, the cytotoxicity at 10 µM was -0.111%. In the case of `CSc1nc2ccsc2c(=O)n1CC(=O)NC1CCCC1` it was 0.297%; in that of `O=C(NCc1ccc(CN2CCCCC2)cc1)Nc1cccnc1`, 74.5%. For `CC(NC(=O)CCCOc1ccccc1Cl)c1ccncc1` (configuration not stated), the cytotoxicity at 10 µM is -13%. In the case of `Cc1ccc(S(=O)(=O)Nc2ccc(=O)n(C)c2)cc1` it was 1.07%; in that of `CCC(=O)Nc1ccc2c(c1)C1(CCOCC1)CN2CCOC`, -99%; in that of `O=C(CN1CCCCCC1=O)NCC1CCN(c2ccccc2)C1` (configuration not stated), -6.5%. For `Cc1cc2nc(C(C)C)cc(N3CCC(Oc4ncccn4)CC3)n2n1` the value was 13.9%; for `COCCNc1nc2c(c(NCC3CCOC3)n1)CCNCC2` (configuration not stated), -2.85%. For `Cc1nc(C)n(CC2CCCN(CCc3ccncc3)C2)n1` (configuration not stated) the value was -23%; for `CC(C)(C)c1cc(NC(=O)CN(Cc2ccco2)Cc2cccs2)on1`, 11.2%; for `CCCC(C)NCc1cccnc1N1CCN(c2ccccn2)CC1` (configuration not stated), 6.99%. As to `Cc1ccc(OCC(C)NS(C)(=O)=O)cc1C` (configuration not stated), the cytotoxicity at 10 µM is 9.98%. For `CCC[C@H]1CN(C(=O)c2cc(-c3cccs3)n(C)n2)C[C@@H]1N` the value was -1.02%.

In the case of `c1cncc(N2CCOC3(CCCN(c4nncs4)C3)C2)c1` (configuration not stated), the cytotoxicity at 10 µM was 6.56%. On to `OCCCNc1nc(O)c2c(n1)-c1ccccc1CC21CCCCC1`, for which the cytotoxicity at 10 µM was 11.1%. For `COc1cccc2c1OCC(Cc1cc(C(=O)N3CCCC3)ccn1)C2` (configuration not stated) the value was 5.15%. For the compound `Cc1ccc(Cl)cc1N1CCN(CC(=O)NCc2ccco2)CC1`, the cytotoxicity at 10 µM was determined as 1.67%.

On to `O=C1CC(c2ccccc2)C2(CCN(Cc3nccs3)CC2)N1` (configuration not stated), for which the cytotoxicity at 10 µM came out at 4.67%.

As to `CCn1cc(-c2cc(C(F)(F)F)nn2CCC#N)cn1`, the cytotoxicity at 10 µM was 3.93%. In the case of `CCOC(=O)C1(CCOC)CCCN(Cc2nccn2CC)C1` (configuration not stated) it was 10.8%; in that of `Cn1c(CCNC(=O)C2CCCN(C3CCOCC3)C2)n[nH]c1=O` (configuration not stated), 2.12%.

In the case of `CN(Cc1ccc(F)cc1)C(=O)CN1CCCCC1Cn1cncn1` (configuration not stated), the cytotoxicity at 10 µM was 0.108%.

Turning to `Cn1cc(C(=O)N2CC[C@@H]3[C@@H]2CCN3Cc2cccc(C#N)c2)cn1`, the cytotoxicity at 10 µM was -71.3%. In the case of `COc1cccc(CN2CC[C@H](c3nnc(C)o3)C2)c1` it was -0.902%; in that of `CCn1cc(Cn2cc(-c3cccc(C(C)N(C)C)c3)nn2)cn1` (configuration not stated), -6.97%. In the case of `Cc1nc(CO[C@@H]2CC[C@H]3[C@H]2OCCN3Cc2cccnc2)cs1` it was -1.43%; in that of `Cc1nn(C)c(C)c1S(=O)(=O)NCCn1ccc(-c2cccs2)n1`, -3.53%. For `CCn1ccnc1CN1CCCN(C(=O)Cc2ccc(F)cc2)CC1` the value was -15.8%; for `Cc1ccc(C(NCC(=O)N2CCNC(=O)C2)C(F)(F)F)cc1` (configuration not stated), -8.3%; for `CC(C)CC(C#N)NC(=O)c1ccc(Oc2cccnc2)cc1` (configuration not stated), -11.4%.

Turning to `CC(=O)c1ccc(Cl)c(Cl)c1OCC(=O)NC(C)C`, the cytotoxicity at 10 µM is -9.66%. Consider `Nc1ccnc(N2CCC(Cc3ccccc3Cl)(C(=O)O)CC2)n1`, for which the cytotoxicity at 10 µM was 2.8%.

Turning to `Cc1cccc(C(C(=O)NCCCc2nnc3ccccn23)N(C)C)c1` (configuration not stated), the cytotoxicity at 10 µM is -7.88%. For `COC(=O)c1cc(NC(=O)NCC2CCS(=O)(=O)C2)ccc1Cl` (configuration not stated) the value was 2.57%.

In the case of `O=c1cc(CNCc2ccc3c(c2)OCO3)nc2ccccn12`, the cytotoxicity at 10 µM was -6.17%. For `CC(C)N(CC1CCCN(CC(N)=O)C1)C(=O)OC(C)(C)C` (configuration not stated) the value was -5.66%. For `Cc1ccc(C(=O)N2CCC3(CC2)NC(=O)CC3c2ccccc2)cn1` (configuration not stated) the value was -2.47%; for `O=C(NCC1(O)CCC1)c1c(O)cc(Cl)cc1Cl`, 0.924%; for `COc1ccc(CCC(=O)N(C)CCN2CCOCC2)cc1OC`, 7.83%.

As for `Cn1cc(C(=O)N2C[C@H]3CC(Oc4ccccc4)C[C@H]3C2)cn1` (some centres not stated), the cytotoxicity at 10 µM amounted to 3.6%.

Consider `CNc1nc(CNC(=O)Nc2cccc(Cl)c2OC)cs1`, for which the cytotoxicity at 10 µM was -12.4%. For `O=C1Nc2ccccc2C12CCN(Cc1nccs1)CC2` the value was -0.243%; for `O=C(c1nc(=O)[nH]c2ccccc12)N1CCCC(CC2CC2)(C(=O)O)C1` (configuration not stated), 6.56%. In the case of `CSCc1ccc(C(=O)N2CCN(CC(C)O)CC2)cc1` (configuration not stated), the cytotoxicity at 10 µM was -6.23%. As to `O=C(C1CCSCC1)N1CCC2(CC1)COC(COCC1CC1)C2` (configuration not stated), the cytotoxicity at 10 µM turned out to be 2.56%. For `Fc1cnc(N2CCOCC3(CCCN(c4cnccn4)C3)C2)nc1` (configuration not stated) the value was 10.6%; for `O=C1NCCCc2[nH]c(Cc3cccc(F)c3)nc21`, -3.47%; for `C1CCCN(CC2CCCN(Cc3noc(C4CC4)n3)C2)CC1` (configuration not stated), -12.7%. For `Cc1cc(N2CCCC2c2nnc3n2CCCCC3)nc(C)n1` (configuration not stated) the value was 9.59%; for `NC(=O)CN(Cc1ccc(Br)cc1)C(=O)c1cccnc1`, 9.49%. In the case of `Cc1ccc(F)c(S(=O)(=O)N2CCCC2c2ccncc2)c1` (configuration not stated) it was 10.6%; in that of `OCCn1ncc2c1CN(CC1CCOc3ccccc3C1)C2` (configuration not stated), -5.35%.

For `CNCC(=O)N1CCC(c2cccc(Oc3ccccc3)n2)CC1`, the cytotoxicity at 10 µM was -11.7%. In the case of `Cn1c(CC2CCS(=O)(=O)C2)nnc1SCCOc1ccccc1F` (configuration not stated) it was -6.82%; in that of `COc1nn(C)cc1C(=O)N1CCC(c2nnc(-c3ccsc3)o2)CC1`, 8.08%.
